Measured values pooled from the literature.
Lines come from different studies, so protocols differ. In brackets after ≈: the same amount, converted by molar mass.

C[C@@H](N)[C@H](O)CCCCCCCC(=O)CCCCCCCCCCCCCC[C@@H](O[C@@H]1O[C@H](CO)[C@H](O)[C@H](O)[C@H]1O)[C@@H](C)N
inhibition (Escherichia coli; microbial growth, resazurin; ATCC10536; 50 µM): 100%

NC[C@H]1OB(O)c2c(OCCCO)cccc21
MIC (Escherichia coli; microbial growth; ATCC25922; 16 h): 1.56 µM

N.N.[Cl][Pt][Cl]
IC50 (BEAS-2B; cell growth or viability, MTT; 24 h): > 100 µM

C[C@H]1COc2c(N3CCN(C)CC3)c(F)cc3c(=O)c(C(=O)O)cn1c23
MIC (Escherichia coli; microbial growth; ATCCBAA2452; drug-resistant strain): ≤ 0.03 µg/mL

N.N.[Cl][Pt][Cl]
inhibition (HBL1; cell growth or viability, ATP luminescence; 10 µM, 72 h): 100%

Cc1sc2c(c1C)C(c1ccc(Cl)cc1)=N[C@H](CC(=O)OC(C)(C)C)c1nnc(C)n1-2
viability (HBL1; cell growth or viability, ATP luminescence; 1 µM, 5 days): 110%

CN1C(=O)/C(=N\Nc2ncc(-c3cc4ccccc4oc3=O)s2)c2cc(Cl)ccc21
MIC (Staphylococcus aureus; microbial growth, broth dilution; ATCC43300 MRSA): 1.3 µg/mL

CCn1cc(C(=O)O)c(=O)c2cc(F)c(N3CCNCC3)cc21
MBC (Escherichia coli; microbial killing; ATCC 8739, ATCC8739): 0.25 µM (≈ 0.0798 µg/mL)

CC(=O)NC[C@H]1CN(c2ccc(N3CCOCC3)c(F)c2)C(=O)O1
MIC (Staphylococcus aureus; microbial growth, broth dilution; ATCC43300 MRSA): 2.3 µg/mL

CO/N=C(\C(=O)N[C@@H]1C(=O)N2C(C(=O)O)=C(COC(C)=O)CS[C@H]12)c1csc(N)n1
MBC (Escherichia coli; microbial killing; ATCC 8739, ATCC8739): 1 µM (≈ 0.455 µg/mL)

C[C@@H](O)[C@H]1C(=O)N2C(C(=O)O)=C(S[C@@H]3CN[C@H](C(=O)N(C)C)C3)[C@H](C)[C@H]12
MIC (Escherichia coli; microbial growth; ATCCBAA2452; drug-resistant strain): > 8 µg/mL
